Reference: ChEMBL document CHEMBL3108761, “Phenanthroline-2,9-bistriazoles as selective G-quadruplex ligands” (Eur J Med Chem, 2014)
Calls of active or inactive are those of the source. The calls are words filed in the database; no cut-off is given here.

Columns and labels:
[1] = species: Homo sapiens; assay: Binding affinity to hairpin 5'-FAM-TATAGCTATAT7ATAGCTATA-TAMRA-3' (unknown origin) assessed as melting temperature at 1 uM by FRET assay
In short: (§1)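 K+ buffer: 10 mM KCl, 100 mM LiCl, 10 mM cacodylate, pH 7.3. FAM/TAMRA dual-labelled probes were diluted to 400 nM, annealed at 85 °C for 10 min and cooled to room temperature, then mixed with ligand at the stated concentration. FAM was excited at 492 nm and read at 516 nm every 0.5 °C from 25 to 100 °C, with a 30 s hold before each reading. ΔTm was taken against a buffer-only control, in triplicate.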

[2] = species: Homo sapiens; assay: Binding affinity to human telomeric 5'-FAMd(G3[T2AG3]3)-TAMRA-3' assessed as melting temperature at 1 uM by FRET assay; in short: as §1
[3] = species: Homo sapiens; assay: Binding affinity to hairpin 5'-biotin-d[T10ATAGCTATAT7ATAGCTATA]-3' (unknown origin) assessed as melting temperature at 1 uM by surface plasmon resonance assay
In short: (§2)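 Biotinylated DNA was annealed in 20 mM Tris-HCl, 200 mM KCl, pH 7.4, and captured on a streptavidin chip at ~400 RU. Running buffer: 20 mM KH2PO4, 150 mM KCl, 0.005% P20, 0.5 mM EDTA, pH 7.4. Ligand at 10–1000 nM was injected for 120 s in random order, with blank flow-cell subtraction. KD came from a steady-state affinity fit of Req against concentration; "not detected" means no significant binding at 1 µM.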

[4] = Binding affinity to c-KIT G-quadruplex 5'-biotin-d[T9G3CG3CGCGAG3AG4]-3' (unknown origin) assessed as dissociation constant by surface plasmon resonance assay; set-up: species or system Homo sapiens; in short: as §2
[5] = species: Homo sapiens; assay: Binding affinity to human telomeric 5'-FAMd(G3[T2AG3]3)-TAMRA-3' assessed as melting temperature at 0.5 uM by FRET assay; in short: as §1
[6] = species: Homo sapiens; assay: Binding affinity to hairpin 5'-FAM-TATAGCTATAT7ATAGCTATA-TAMRA-3' (unknown origin) assessed as melting temperature at 0.5 uM by FRET assay; in short: as §1
[7] = Binding affinity to human telomeric 5'-biotin-d[T7(T2AG3)4]-3' assessed as dissociation constant (KD) by surface plasmon resonance assay; in short: as §2
[8] = species: Homo sapiens; assay: Ratio of Kd for c-KIT G-quadruplex 5'-biotin-d[T9G3CG3CGCGAG3AG4]-3' (unknown origin) to Kd for human telomeric 5'-biotin-d[T7(T2AG3)4]-3'
[9] = species: Homo sapiens; assay: Binding affinity to c-KIT G-quadruplex 5'-FAM-G3CG3CGCGAG3AG4-TAMRA-3' (unknown origin) assessed as melting temperature at 1 uM by FRET assay; in short: as §1
[10] = species: Homo sapiens; assay: Binding affinity to c-KIT G-quadruplex 5'-FAM-G3CG3CGCGAG3AG4-TAMRA-3' (unknown origin) assessed as melting temperature at 2 uM by FRET assay; in short: as §1
[11] = species: Homo sapiens; assay: Binding affinity to human telomeric 5'-FAMd(G3[T2AG3]3)-TAMRA-3' assessed as melting temperature at 2 uM by FRET assay; in short: as §1
[12] = species: Homo sapiens; assay: Binding affinity to c-KIT G-quadruplex 5'-FAM-G3CG3CGCGAG3AG4-TAMRA-3' (unknown origin) assessed as melting temperature at 0.5 uM by FRET assay; in short: as §1
[13] = Binding affinity to hairpin 5'-biotin-d[T10ATAGCTATAT7ATAGCTATA]-3' (unknown origin) assessed as dissociation constant by surface plasmon resonance assay; set-up: species or system Homo sapiens; in short: as §2
[14] = species: Homo sapiens; assay: Binding affinity to human telomeric 5'-FAMd(G3[T2AG3]3)-TAMRA-3' in Na+ solution assessed as melting temperature at 0.5 uM by FRET assay
In short: (§3)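 Telomeric FRET probe in Na+ buffer: 100 mM NaCl, 10 mM LiCl, 10 mM cacodylate, pH 7.3. Probe was diluted to 400 nM and annealed at 85 °C for 10 min, then cooled to room temperature; ligand was added at the stated concentration. Emission at 516 nm (excitation 492 nm) was read in 0.5 °C steps from 25 to 100 °C, with a 30 s hold per step. ΔTm versus buffer control, triplicate.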

[15] = species: Homo sapiens; assay: Binding affinity to human telomeric 5'-FAMd(G3[T2AG3]3)-TAMRA-3' in Na+ solution assessed as melting temperature at 2 uM by FRET assay; in short: as §3
[16] = species: Homo sapiens; assay: Binding affinity to human telomeric 5'-FAMd(G3[T2AG3]3)-TAMRA-3' in Na+ solution assessed as melting temperature at 1 uM by FRET assay; in short: as §3
[17] = species: Homo sapiens; assay: Displacement of thiazole orange from human telomeric 5'-AG3(T2AG3)3-3' (unknown origin) in K+ solution assessed as reduction of fluorescence by G4-FID assay
In short: (§4)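 Done at 20 °C in 10 mM sodium cacodylate pH 7.3 with 100 mM KCl; 22AG was also run with 100 mM NaCl. 0.25 µM prefolded DNA carried thiazole orange: 0.50 µM for 22AG and c-KIT, 0.75 µM for ds26. Ligand was titrated from 0.2 to 10 equivalents, with 3 min equilibration per step. Displacement = 100 − (FA/FA0 × 100), from emission area 510–750 nm (excitation 501 nm). DC50 was taken as 50% displacement; otherwise the displacement at 2.5 µM ligand is given.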

[18] = species: Homo sapiens; assay: Displacement of thiazole orange from human telomeric 5'-AG3(T2AG3)3-3' (unknown origin) assessed as reduction of fluorescence at 2.5 uM by G4-FID assay; in short: as §4
[19] = species: Homo sapiens; assay: Displacement of thiazole orange from c-KIT G-quadruplex 5'-G3CG3CGCGAG3AG4-3' (unknown origin) assessed as reduction of fluorescence by G4-FID assay; in short: as §4
[20] = species: Homo sapiens; assay: Binding affinity to c-KIT G-quadruplex 5'-G3CG3CGCGAG3AG4-3' (unknown origin) by circular dichroism spectroscopy
[21] = species: Homo sapiens; assay: Displacement of thiazole orange from human telomeric 5'-AG3(T2AG3)3-3' (unknown origin) in Na+ solution assessed as reduction of fluorescence by G4-FID assay; in short: as §4
[22] = species: Homo sapiens; assay: Displacement of thiazole orange from 5'-CA2TCG2ATCGA2T2CGATC2GAT2G-3' (unknown origin) assessed as reduction of fluorescence at 2.5 uM by G4-FID assay; in short: as §4
[23] = species: Homo sapiens; assay: Binding affinity to human telomeric 5'-AG3(T2AG3)3-3' by circular dichroism spectroscopy
In short: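 DNA at 2 µM final in 10 mM Tris-HCl, 100 mM KCl, pH 7.4 was annealed at 95 °C for 10 min and slowly cooled. Ligand was then added at several final concentrations. Spectra were recorded from 220 to 320 nm in a 5 mm cell at 25 °C, averaged over five scans and buffer-corrected, to assess whether the G-quadruplex fold was retained.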

| SMILES | ΔTm [1] | ΔTm [2] | inhibition [3] | Kd [4] | ΔTm [5] | ΔTm [6] | Kd [7] | Ratio [8] | ΔTm [9] | ΔTm [10] | ΔTm [11] | ΔTm [12] | Kd [13] | ΔTm [14] | ΔTm [15] | ΔTm [16] | also measured |
| --- | --- | --- | --- | --- | --- | --- | --- | --- | --- | --- | --- | --- | --- | --- | --- | --- | --- |
| CC(C)/N=C(/NCCn1cc(-c2ccc3ccc4ccc(-c5cn(CCN/C(=N\C(C)C)NC(C)C)nn5)nc4c3n2)nn1)NC(C)C | 1.1 °C | 9.7 °C | inactive | 40 nM | 4.2 °C | 0.7 °C | 567 nM | 13 | 10.4 °C | 12.5 °C | 13.6 °C | 7.4 °C | – | – | – | – | – |
| NCCCCn1cc(-c2ccc3ccc4ccc(-c5cn(CCCCN)nn5)nc4c3n2)nn1 | 1.3 °C | 12.9 °C | – | 50 nM | 10.1 °C | 1 °C | 115 nM | 2 | 13.6 °C | 15.2 °C | 15.8 °C | 11.1 °C | 1060 nM | – | – | – | – |
| C[n+]1ccc(-c2c3nc(c(-c4cc[n+](C)cc4)c4ccc([nH]4)c(-c4cc[n+](C)cc4)c4ccc([nH]4)c(-c4cc[n+](C)cc4)c4nc2C=C4)C=C3)cc1 | 14.8 °C | 23.1 °C | – | – | 19.7 °C | 9.3 °C | – | – | > 25 °C | – | > 35 °C | > 25 °C | – | – | – | – | – |
| CC(C)/N=C(/NCCCn1cc(-c2ccc3ccc4ccc(-c5cn(CCCN/C(=N\C(C)C)NC(C)C)nn5)nc4c3n2)nn1)NC(C)C | 1.3 °C | 9.5 °C | inactive | 33 nM | 3.2 °C | 0.7 °C | 440 nM | 13 | 12 °C | 14.6 °C | 14.5 °C | 8.3 °C | – | 2.8 °C | 8.8 °C | 4.3 °C | – |
| N=C(N)NCCCCn1cc(-c2ccc3ccc4ccc(-c5cn(CCCCNC(=N)N)nn5)nc4c3n2)nn1 | 3.7 °C | 17.3 °C | – | 29 nM | 12.2 °C | 1.7 °C | 61 nM | 2 | 16.8 °C | 18.5 °C | 21.8 °C | 13.8 °C | 1020 nM | – | – | – | – |

Continued by falling Kd [4], values first:

| ΔTm [1] | ΔTm [2] | inhibition [3] | Kd [4] | ΔTm [5] | ΔTm [6] | Kd [7] | Ratio [8] | ΔTm [9] | ΔTm [10] | ΔTm [11] | ΔTm [12] | Kd [13] | ΔTm [14] | ΔTm [15] | ΔTm [16] | SMILES | also measured |
| --- | --- | --- | --- | --- | --- | --- | --- | --- | --- | --- | --- | --- | --- | --- | --- | --- | --- |
| 2.5 °C | 15 °C | – | 50 nM | 11 °C | 1.2 °C | 75 nM | 2 | 13.9 °C | 16.4 °C | 18.9 °C | 11 °C | 1120 nM | – | – | – | N=C(N)NCCn1cc(-c2ccc3ccc4ccc(-c5cn(CCNC(=N)N)nn5)nc4c3n2)nn1 | – |
| 0.6 °C | 5.5 °C | – | 47 nM | 4.4 °C | 0.4 °C | 139 nM | 2 | 4.9 °C | 6.2 °C | 6.8 °C | 3.7 °C | 1180 nM | – | – | – | NCCn1cc(-c2ccc3ccc4ccc(-c5cn(CCN)nn5)nc4c3n2)nn1 | – |
| 1.2 °C | 13.3 °C | – | 45 nM | 10.3 °C | 1.1 °C | 75 nM | 2 | 11.8 °C | 13.9 °C | 16.1 °C | 9.8 °C | 914 nM | 5.1 °C | 11.9 °C | 8.4 °C | NCCCn1cc(-c2ccc3ccc4ccc(-c5cn(CCCN)nn5)nc4c3n2)nn1 | – |
| 1.3 °C | 15.1 °C | inactive | 35 nM | 5.1 °C | 0.8 °C | 176 nM | 2 | 13.9 °C | 15.9 °C | 18.1 °C | 10.3 °C | – | – | – | – | CC(C)/N=C(/NCCCCn1cc(-c2ccc3ccc4ccc(-c5cn(CCCCN/C(=N\C(C)C)NC(C)C)nn5)nc4c3n2)nn1)NC(C)C | – |
| 2.8 °C | 18 °C | – | 28 nM | 12.2 °C | 1.6 °C | 57 nM | 2 | 16.1 °C | 18.4 °C | 22 °C | 11.4 °C | 1060 nM | 6.6 °C | 16.4 °C | 11.4 °C | N=C(N)NCCCn1cc(-c2ccc3ccc4ccc(-c5cn(CCCNC(=N)N)nn5)nc4c3n2)nn1 | Q50 [17]: 0.94 µM; inhibition [18]: 47%; Q50 [19]: 0.25 µM; Activity [20]: Active; Q50 [21]: > 2.5 µM; inhibition [22]: 21%; Activity [23]: Active |
